Reference: the RNAGym collection of RNA variant scans (doi:10.1126/science.aae0568)
Variants at the floor of the assay were thinned out.

B1: tRNA (parent)
chain: GUUCCGUUGGCGUAAUGGUAACGCGUCUCCCUCCUAAGGAGAAGACUGCGGGUUCGAGUCCCGUACGGAACG

Variants of: B1
Test: yeast fitness relative to wild type (ratio to wild type); higher = fitter; tRNA-Arg(CCU), competitive growth, 37 C, YPD
Outline: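 Genotype frequency changes were the basis for Darwinian fitness relative to wild type. The frequencies came from 100-nucleotide paired-end sequencing of gene amplicons from the start population and each end population of pooled yeast strains with tRNA-Arg(CCU) gene variants at the native locus. Competition ran in YPD at 37°C for 24 hours in six replicates, genotypes needed ≥ 100 starting reads, and estimates < 0.5 were set to 0.5.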

| Variant | yeast fitness |
| --- | --- |
| GUUCCGUUGGCGUAAAGGUAACGCGUCCCCCUCCUAAGGAGAAGACCGCGGGUUCGAGUCCCGUACGGAACG [U16A U28C U47C] | 0.79 |
| GUUCCGUUGGCGUAAAGGUAACGCGUCUCCCACCUAAGGCGAAGACUGCGGGAUCGAGUCCCGUACGGAACG [U16A U32A A40C U53A] | 0.551 |
| GUUCCGUUGGCGUAAAGGUAACGCGUCUCCCUCCCAAGGAGAAGGCUGCGGGUUCCAGUCCCGUACGGAACG [U16A U35C A45G G56C] | 0.602 |
| GUUCCGUUGGCGUAACGGUAAUGCGUCUCCCUCCUAUGGAGAAGACUGCGGGUUCGAGUCCCGUACCGAACG [U16C C22U A37U G67C] | ≤ 0.5 |
| GUUCCGUUGGCGUAACGGUAACGCGUCUCCAUCUUAAGGAGAAGACUGCGGGUUCGAGUCCCGUACGGCACG [U16C C31A C34U A69C] | ≤ 0.5 |
| GUUCCGUUGGCGUAACGGUAACGCGUCUCCCUCCUAAGGCGAAGACUGCGGGUUCGUGUCCCGUACGAAACG [U16C A40C A57U G68A] | 0.641 |
| GUUCCGUUGGCGUAACGGUAACGCGUGUCCCUCCUAAGGAGAAGACUGCGGGUUCGAGUCCCGUACGGAACG [U16C C27G] | 0.727 |
| GUUCCGUUGGCGUAACGGUAACGCGUCUCCCUCCUAGGGAGCAGACUGCGGGUUCGAGUCCCGUACGGUACG [U16C A37G A42C A69U] | ≤ 0.5 |
| GUUCCGUUGGCGUAACGGUAACGCGUCUCCCUCCUAAGGAGAAGACUGCGGGUUCGAGUCCCGUACGGUACG [U16C A69U] | 0.998 |
| GUUCCGUUGGCGUAAAGGUAACGCGUCUCCCGCCUAAGGAGAAGACUGCGGGUUGGAGUCCCGUACGGAACG [U16A U32G C55G] | ≤ 0.5 |
| GUUCCGUUGGCGUAACGGUAACGCGUCUCCAUCCUAAGGAGUAGACUGCGGGUUCGAGUCCGGUACGGACCG [U16C C31A A42U C62G A70C] | ≤ 0.5 |
| GUUCCGUUGGCGUAAAGGUAACGCGUCUCCCUCCUAAGGAGAAGACUGCGGGAUCGGGUCCCGUACGGAACG [U16A U53A A57G] | ≤ 0.5 |
| GUUCCGUUGGCGUAAAGGUAACGCGUCUCCCUCCUAAGGAGAAGACUGCGGGUCCGAGUCCCGUACGGAACG [U16A U54C] | 0.849 |
| GUUCCGUUGGCGUAAAGGUAACGCGUCUCCCUCCCAAGGAGAAGACUGCGGGUUCGAGUCCCGUACGGAACG [U16A U35C] | 0.91 |
| GUUCCGUUGGCGUAACGGUAACGCGUCUUCCUCCUUAGGCGAAGAUUGCGGGUUCGAGUCCCGUACGGAACG [U16C C29U A36U A40C C46U] | ≤ 0.5 |
| GUUCCGUUGGCGUAAAGGUAACGCGUCUCCCCCCUAUGGAGAAGACUGGGGGUUCGAGUCCCAUACGGAUCG [U16A U32C A37U C49G G63A A70U] | ≤ 0.5 |
| GUUCCGUUGGCGUAACGGUAACGCGUCUCCCUCGUAAGGAGAAGACUGCGGGUUCGAGUCCCGUUCUGAACG [U16C C34G A65U G67U] | ≤ 0.5 |
| GUUCCGUUGGCGUAACGGUAACGCGUCUCUCUCCUAAGGAGAAGACUGCGGGUUCGAGUCCCGUACGGAACG [U16C C30U] | 0.893 |
| GUUCCGUUGGCGUAACGGUUACGCAUCCCGCUCCUAAGGAGAAGACUGCGGGUUCGAGUCCCGUACGGAACG [U16C A20U G25A U28C C30G] | ≤ 0.5 |

| Variant | yeast fitness |
| --- | --- |
| GUUCCGUUGGCGUAACGGUAACGCGUCUCCCUCCUAAGGAGAAGACUGCGGGUUCGAGUCCCGUACGGGGCG [U16C A69G A70G] | 0.745 |
| GUUCCGUUGGCGUAACGGUAACGCGUGUCCCUCCUAAGGAGAAGACUGCGGAUUCGAGUGCCGUACGGUCCG [U16C C27G G52A C60G A69U A70C] | ≤ 0.5 |
| GUUCCGUUGGCGUAACGGUAAAGCGUCUCCCUCCUAAGGAGAAGACUGCGGGCUCGAGUCCCGUACGGAACG [U16C C22A U53C] | 0.629 |
| GUUCCGUUGGCGUAACGGUAACGCGUCUCCCUCCUAAGGAGGAGACUGCGGGUUCGAGUCCCGUACAGAACG [U16C A42G G67A] | ≤ 0.5 |
| GUUCCGUUGGCGUAACGGUAACGCGUGUCCCUCCUAAGGAGAAGACUCCGGGUUCGAGUCCCGUCCGGAACG [U16C C27G G48C A65C] | ≤ 0.5 |
| GUUCCGUUGGCGUAACGGUAACGGGUCUCGCUCCUUAGGAGAAGACUGCGGGUUCGAGUCCCGUAUGGAACG [U16C C24G C30G A36U C66U] | ≤ 0.5 |
| GUUCCGUUGGCGUAACGGUAAAGCGUCUCUGUCCUAAGGAGAAGACUGCGGGUUCGAGUCCCGUACGGAACG [U16C C22A C30U C31G] | ≤ 0.5 |
| GUUCCGUUGGCGUAACGGUAACGCGUCUCCCUCCUCAGGAGAAGACUGCGGGUUCGAGUCCCGUACGGAACG [U16C A36C] | 0.675 |
| GUUCCGUUGGCGUAACGGUAACGCGUCUUCCUCUUAAGGAGAAGACUGCGGGUUCGCGUCCCGCACGGAACG [U16C C29U C34U A57C U64C] | ≤ 0.5 |
| GUUCCGUUGGCGUAACGGUAACGCGUCUCCAUCCUAAGGAGAAGACUGCGAGUUCGAGUCCCGUACGGAACG [U16C C31A G51A] | ≤ 0.5 |
| GUUCCGUUGGCGUAAAGGUAACGCGUCUCCCUCCUAAGGAGAAGACCGCGGGUUCGAGUCCCGUACGGAGCG [U16A U47C A70G] | 0.78 |
| GUUCCGUUGGCGUAACGGUACUGCGUCUCCCUCCUAAGGAGAAGACUGCGGGUUCGAGUCCCGUACGGAACG [U16C A21C C22U] | ≤ 0.5 |
| GUUCCGUUGGCGUAAAGGUAACGCGUCUCCCUCCUAAGGAGAAGACCGCGGGUUCGAGUCCCGUACGGAACG [U16A U47C] | 1.01 |
| GUUCCGUUGGCGUAACGGUAACGCGUUUCCCUCCUAAGGAGAAGACUGCGGGUUCGAGUCCCAUGCGGAACG [U16C C27U G63A A65G] | ≤ 0.5 |
| GUUCCGUUGGCGUAACGGUAACGCGUCUCCCUCAUAGGGAGAAGACUGCGGGUUCGAGUCCCGUACGGAACG [U16C C34A A37G] | ≤ 0.5 |
| GUUCCGUUGGCGUAACGGUAGCGCGUCUCCCUCCUAAGGAGAAGACUGCGGGUUCGAGUCCCGUACGGAACG [U16C A21G] | 0.91 |
| GUUCCGUUGGCGUAACGGUUACGUGUCUCCCUCCUAAGGAGAAGACUGCGGGUUCGAGUCCCGUUCGGAACG [U16C A20U C24U A65U] | ≤ 0.5 |
| GUUCCGUUGGCGUAACGGUAACGCGUCUCAUUCCUAAGGAGAAGACUGCGGGUUCGAGUCCCGUACGGAACG [U16C C30A C31U] | 0.834 |
| GUUCCGUUGGCGUAACGGUAACGUGUCUCUCUCCUAAGGAGAAGACUGCGGGUUCGAGUCCCGUAUGGAACG [U16C C24U C30U C66U] | ≤ 0.5 |
